Assay results as given in ChEMBL document CHEMBL3045743, “Synthesis and herbicidal activity of isoindoline-1,3-dione substituted benzoxazinone derivatives containing a carboxylic ester group” (J Agric Food Chem, 2009).

Assays:
Digitaria sanguinalis [1] = experiment: Post-emergence herbicidal activity against Digitaria sanguinalis (hairy crabgrass) assessed as growth inhibition at 75 g.a.i./ha applied at one-leaf stage measured after 15 days; type: functional; conditions: 360 h, read-out: GI
Outline: (§1)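 Pot-grown weeds sown 5 mm deep in greenhouse clay soil (pH 6.5, 1.7% organic matter, CEC 12.9 cmol/kg) at 22-25 °C. Stock diluted with water and sprayed post-emergence: dicots at 2-leaf stage, monocots at 1-leaf stage. Untreated and DMF solvent controls were included. % growth inhibition was scored visually versus untreated controls after 15 days. Triplicates averaged.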

[2] = system: Brassica rapa subsp. oleifera; experiment: Phytotoxicity against Brassica rapa subsp. oleifera assessed as growth inhibition at 7.5 to 60 g.a.i/ha post-emergent application measured after 15 days by greenhouse crop selectivity assay; type: organism-based; conditions: in vivo, other, 360 h
Outline: (§2)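 Postemergence crop selectivity test on pot-grown plants in a greenhouse, in clay soil (pH 6.5, 1.7% organic matter, CEC 12.9 cmol/kg). Stock was diluted with water and sprayed at 60, 30, 15 or 7.5 g a.i./ha, in triplicate. Growth inhibition was rated visually against untreated controls after 15 days and given as the triplicate mean percentage.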

Chenopodium album [3] = experiment: Post-emergence herbicidal activity against Chenopodium album assessed as growth inhibition at 7.5 g.a.i./ha applied at two-leaf stage measured after 15 days; type: functional; conditions: 360 h, read-out: GI; outline: as §1
Arachis hypogaea [4] = experiment: Phytotoxicity against Arachis hypogaea (peanut) assessed as growth inhibition at 7.5 to 60 g.a.i/ha post-emergent application measured after 15 days by greenhouse crop selectivity assay; type: organism-based; conditions: in vivo, other, 360 h; outline: as §2
Echinochloa crus-galli [5] = experiment: Pre-emergence herbicidal activity against Echinochloa crus-galli (barnyard grass) assessed as growth inhibition at 75 g.a.i./ha applied 24 hr after seeds were sown measured after 15 days; type: functional; conditions: read-out: GI
Outline: (§3)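 Weeds sown 5 mm deep in pots of greenhouse clay soil (pH 6.5, 37.5% clay, CEC 12.9 cmol/kg) and grown at 22-25 °C. Water-diluted formulation was applied pre-emergence 24 h after sowing. Untreated and DMF solvent controls were included. Growth inhibition was visually rated in % against untreated controls after 15 days, as the mean of triplicates.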

Gossypium [6] = experiment: Phytotoxicity against Gossypium (cotton) assessed as growth inhibition at 75 g.a.i/ha pre-emergent application measured after 15 days by greenhouse crop selectivity assay; type: organism-based; conditions: in vivo, other, 360 h
Outline: (§4)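 Pre-emergence greenhouse crop selectivity test on pot-grown plants in clay soil (pH 6.5, 1.7% organic matter, 37.5% clay, CEC 12.9 cmol/kg). Stock solutions were diluted with water and applied at 300, 150, 75 or 37.5 g a.i./ha, in triplicate. After 15 days, phytotoxicity was scored visually against untreated controls as % crop growth inhibition, averaged over the triplicates.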

Glycine max = experiment: Phytotoxicity against Glycine max (soybean) assessed as growth inhibition at 150 g.a.i/ha pre-emergent application measured after 15 days by greenhouse crop selectivity assay; type: organism-based; conditions: in vivo, other, 360 h; outline: as §4
Abutilon theophrasti [7] = experiment: Post-emergence herbicidal activity against Abutilon theophrasti (velvetleaf) assessed as growth inhibition at 75 g.a.i./ha applied at two-leaf stage measured after 15 days; type: functional; conditions: 360 h, read-out: GI; outline: as §1
Setaria viridis [8] = experiment: Post-emergence herbicidal activity against Setaria viridis (green foxtail) assessed as growth inhibition at 37.5 g.a.i./ha applied at one-leaf stage measured after 15 days; type: functional; conditions: 360 h, read-out: GI; outline: as §1
Abutilon theophrasti [9] = experiment: Pre-emergence herbicidal activity against Abutilon theophrasti (velvetleaf) assessed as growth inhibition at 37.5 g.a.i./ha applied 24 hr after seeds were sown measured after 15 days; type: functional; conditions: read-out: GI; outline: as §3
Oryza sativa = experiment: Phytotoxicity against Oryza sativa (rice) assessed as growth inhibition at 7.5 to 60 g.a.i/ha post-emergent application measured after 15 days by greenhouse crop selectivity assay; type: organism-based, L.; conditions: in vivo, other, 360 h; outline: as §2
Chenopodium album [10] = experiment: Post-emergence herbicidal activity against Chenopodium album assessed as growth inhibition at 37.5 g.a.i./ha applied at two-leaf stage measured after 15 days; type: functional; conditions: 360 h, read-out: GI; outline: as §1
Amaranthus spinosus = experiment: Post-emergence herbicidal activity against Amaranthus spinosus assessed as growth inhibition at 15 g.a.i./ha applied at two-leaf stage measured after 15 days; type: functional; conditions: 360 h, read-out: GI; outline: as §1
Gossypium [11] = experiment: Phytotoxicity against Gossypium (cotton) assessed as growth inhibition at 7.5 to 60 g.a.i/ha post-emergent application measured after 15 days by greenhouse crop selectivity assay; type: organism-based; conditions: in vivo, other, 360 h; outline: as §2
Setaria viridis [12] = experiment: Post-emergence herbicidal activity against Setaria viridis (green foxtail) assessed as growth inhibition at 15 g.a.i./ha applied at one-leaf stage measured after 15 days; type: functional; conditions: 360 h, read-out: GI; outline: as §1
Digitaria sanguinalis [13] = experiment: Pre-emergence herbicidal activity against Digitaria sanguinalis (hairy crabgrass) assessed as growth inhibition at 7.5 g.a.i./ha applied 24 hr after seeds were sown measured after 15 days; type: functional; conditions: read-out: GI; outline: as §3
Echinochloa crus-galli [14] = experiment: Post-emergence herbicidal activity against Echinochloa crus-galli (barnyard grass) assessed as growth inhibition at 37.5 g.a.i./ha applied at one-leaf stage measured after 15 days; type: functional; conditions: 360 h, read-out: GI; outline: as §1
Chenopodium album [15] = experiment: Post-emergence herbicidal activity against Chenopodium album assessed as growth inhibition at 75 g.a.i./ha applied at two-leaf stage measured after 15 days; type: functional; conditions: 360 h, read-out: GI; outline: as §1
[16] = Phytotoxicity against Oryza sativa (rice) assessed as growth inhibition at 150 g.a.i/ha pre-emergent application measured after 15 days by greenhouse crop selectivity assay; type: organism-based, L.; conditions: in vivo, read-out: GI; outline: as §4
Setaria viridis [17] = experiment: Pre-emergence herbicidal activity against Setaria viridis (green foxtail) assessed as growth inhibition at 37.5 g.a.i./ha applied 24 hr after seeds were sown measured after 15 days; type: functional; conditions: read-out: GI; outline: as §3
Setaria viridis [18] = experiment: Post-emergence herbicidal activity against Setaria viridis (green foxtail) assessed as growth inhibition at 75 g.a.i./ha applied at one-leaf stage measured after 15 days; type: functional; conditions: 360 h, read-out: GI; outline: as §1
Echinochloa crus-galli [19] = experiment: Post-emergence herbicidal activity against Echinochloa crus-galli (barnyard grass) assessed as growth inhibition at 75 g.a.i./ha applied at one-leaf stage measured after 15 days; type: functional; conditions: 360 h, read-out: GI; outline: as §1
Arachis hypogaea [20] = experiment: Phytotoxicity against Arachis hypogaea (peanut) assessed as growth inhibition at 37.5 g.a.i/ha pre-emergent application measured after 15 days by greenhouse crop selectivity assay; type: organism-based; conditions: in vivo, other, 360 h; outline: as §4
Arachis hypogaea [21] = experiment: Phytotoxicity against Arachis hypogaea (peanut) assessed as growth inhibition at 75 g.a.i/ha pre-emergent application measured after 15 days by greenhouse crop selectivity assay; type: organism-based; conditions: in vivo, other, 360 h; outline: as §4
Triticum aestivum = experiment: Phytotoxicity against Triticum aestivum (wheat) assessed as growth inhibition at 7.5 to 60 g.a.i/ha post-emergent application measured after 15 days by greenhouse crop selectivity assay; type: organism-based; conditions: in vivo, other, 360 h; outline: as §2
Digitaria sanguinalis [22] = experiment: Pre-emergence herbicidal activity against Digitaria sanguinalis (hairy crabgrass) assessed as growth inhibition at 75 g.a.i./ha applied 24 hr after seeds were sown measured after 15 days; type: functional; conditions: read-out: GI; outline: as §3
[23] = system: Brassica rapa subsp. oleifera; experiment: Phytotoxicity against Brassica rapa subsp. oleifera assessed as growth inhibition at 300 g.a.i/ha pre-emergent application measured after 15 days by greenhouse crop selectivity assay; type: functional; conditions: pre-emergence, 360 h, read-out: GI
Outline: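 Pot-grown crop in greenhouse clay soil (pH 6.5, 1.7% organic matter, 37.5% clay, CEC 12.9 cmol/kg). Stock diluted with water and applied pre-emergence at 300, 150, 75 or 37.5 g a.i./ha. Cultivated 15 days, then phytotoxicity scored visually as % growth inhibition versus untreated controls. Triplicate treatments, averaged.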

[24] = Phytotoxicity against Oryza sativa (rice) assessed as growth inhibition at 37.5 g.a.i/ha pre-emergent application measured after 15 days by greenhouse crop selectivity assay; type: organism-based, L.; conditions: in vivo, 37.5 g.a.i/ha, read-out: GI; outline: as §4

Compound | inhibition of growth at 75 g/ha (Digitaria sanguinalis [1]) | Activity [2] | inhibition of growth at 7.5 g/ha (Chenopodium album [3]) | Activity (Arachis hypogaea [4]) | inhibition of growth at 75 g/ha (Echinochloa crus-galli [5]) | growth inhibition (GI) (Gossypium [6]) | inhibition of growth at 75 g/ha (Abutilon theophrasti [7]) | inhibition of growth at 37.5 g/ha (Setaria viridis [8]) | inhibition of growth at 37.5 g/ha (Abutilon theophrasti [9]) | Activity (Oryza sativa) | inhibition of growth at 37.5 g/ha (Chenopodium album [10]) | inhibition of growth at 15 g/ha (Amaranthus spinosus) | Activity (Gossypium [11]) | inhibition of growth at 15 g/ha (Setaria viridis [12]) | inhibition of growth at 7.5 g/ha (Digitaria sanguinalis [13]) | inhibition of growth at 37.5 g/ha (Echinochloa crus-galli [14]) | inhibition of growth at 75 g/ha (Chenopodium album [15]) | inhibition at 360 h [16] | inhibition of growth at 37.5 g/ha (Setaria viridis [17]) | inhibition of growth at 75 g/ha (Setaria viridis [18]) | further results
CCOC(=O)C(CC)N1C(=O)C(C)Oc2cc(F)c(N3C(=O)C4=C(CCCC4)C3=O)cc21 (centres undefined) | > 80% | Toxic | 100% | Toxic | > 80% | Not Active | > 80% | 70% | 70% | Toxic | 100% | 100% | Toxic | 30% | 0% | 50% | > 80% | > 10% | 0% | > 80% | growth inhibition (GI) (Glycine max): Not Active; inhibition of growth at 75 g/ha (Echinochloa crus-galli [19]): > 80%; growth inhibition (GI) (Arachis hypogaea [20]): Not Active; growth inhibition (GI) (Arachis hypogaea [21]): Not Active; Activity (Triticum aestivum): Toxic; inhibition of growth at 75 g/ha (Digitaria sanguinalis [22]): > 80%; inhibition of growth at 300 g/ha [23]: > 10%
C#CCN1C(=O)COc2cc(F)c(N3C(=O)C4=C(CCCC4)C3=O)cc21 [FLUMIOXAZIN] | > 80% | Toxic | 100% | Toxic | > 80% | Not Active | > 80% | 95% | 100% | Toxic | 100% | 100% | Toxic | 90% | 0% | 80% | > 80% | > 10% | 80% | > 80% | inhibition at 360 h [24]: > 10%; inhibition of growth at 75 g/ha (Echinochloa crus-galli [19]): > 80%; growth inhibition (GI) (Arachis hypogaea [20]): Not Active; growth inhibition (GI) (Arachis hypogaea [21]): Not Active; Activity (Triticum aestivum): Toxic; inhibition of growth at 75 g/ha (Digitaria sanguinalis [22]): > 80%; inhibition of growth at 300 g/ha [23]: > 10%
